{"data": "Assay results collected from several papers", "target": "Carbonic anhydrase 2 (CA2, Homo sapiens, UniProt P00918)", "effect on": "enzyme activity", "mode": "inhibitor"}
{"SMILES": "OC1CCN(c2ccc(/C=N/NC(=S)Nc3cccc(Cl)c3Cl)cc2)CC1", "method": "absorbance", "endpoint": "IC50", "result": "267 nM"}
{"SMILES": "Cc1ccccc1C(=O)Nc1nnc(S(N)(=O)=O)s1", "method": "stopped-flow", "endpoint": "Ki", "result": "25.6 nM"}
{"SMILES": "OC(Cn1cncn1)(Cn1cncn1)c1ccc(F)cc1F", "method": "absorbance", "pH": "pH 7.4", "endpoint": "IC50", "result": "12500 nM"}
{"SMILES": "NS(=O)(=O)c1cnc(NC(=O)CCc2ccccc2)s1", "method": "stopped-flow", "endpoint": "Ki", "result": "98.7 nM"}
{"SMILES": "COc1ccc(NC(=S)N/N=C/c2ccc(N3CCC(O)CC3)cc2)cc1", "method": "absorbance", "endpoint": "IC50", "result": "579 nM"}
{"SMILES": "NS(=O)(=O)c1nnc(NC(=O)CCC2CCCCO2)s1 (stereo not drawn)", "method": "stopped-flow", "endpoint": "Ki", "result": "0.84 nM"}
{"SMILES": "NS(=O)(=O)c1ccc(Nc2nc(-c3cc4cc(Br)ccc4oc3=O)cs2)c(Br)c1", "method": "absorbance", "endpoint": "IC50", "result": "5860 nM"}
{"SMILES": "CC(C)(C)CCC(=O)Nc1nnc(S(N)(=O)=O)s1", "method": "stopped-flow", "endpoint": "Ki", "result": "10.2 nM"}
{"SMILES": "Cc1ccc(CNC(=S)N/N=C/c2ccc(N3CCC(O)CC3)cc2)cc1", "method": "absorbance", "endpoint": "IC50", "result": "698 nM"}
{"SMILES": "CN(C/C=C/C#CC(C)(C)C)Cc1cccc2ccccc12", "method": "absorbance", "pH": "pH 7.4", "endpoint": "IC50", "result": "32200 nM"}
{"SMILES": "OC1CCN(c2ccc(/C=N/NC(=S)Nc3ccccc3)cc2)CC1", "method": "absorbance", "endpoint": "IC50", "result": "507 nM"}
{"SMILES": "CN(C)CCC(c1ccccc1)c1ccccn1 (stereo not drawn)", "method": "absorbance", "pH": "pH 7.4", "endpoint": "IC50", "result": "22200 nM"}
{"SMILES": "OC1CCN(c2ccc(/C=N/NC(=S)Nc3ccc(F)cc3)cc2)CC1", "method": "absorbance", "endpoint": "IC50", "result": "255 nM"}
{"SMILES": "NS(=O)(=O)c1nnc(NC(=O)CCc2ccc(F)cc2)s1", "method": "stopped-flow", "endpoint": "Ki", "result": "3.6 nM"}
{"SMILES": "Cc1cncc(CN2CCC(=C3c4ccc(Cl)cc4CCc4cccnc43)CC2)c1", "method": "absorbance", "pH": "pH 7.4", "endpoint": "IC50", "result": "14600 nM"}
